ChEMBL document CHEMBL1132578, “New peptidic cysteine protease inhibitors derived from the electrophilic alpha-amino acid aziridine-2,3-dicarboxylic acid” (J Med Chem, 1999)
The source made the active and inactive calls. The calls are words filed in the database; no cut-off is given here.

Columns and labels:
[1] = target: Procathepsin L (Homo sapiens) (UniProt P07711); assay: Evaluated for second-order rate constants for the inactivation of mammalian lysosomal cathepsin L.
Papain (Carica papaya) [2] = target: T1, Papain (Carica papaya) (UniProt P00784); assay: Second-order rate constants for the inactivation of papain (vacuolar plant enzyme)
T1 sequence (whole entry): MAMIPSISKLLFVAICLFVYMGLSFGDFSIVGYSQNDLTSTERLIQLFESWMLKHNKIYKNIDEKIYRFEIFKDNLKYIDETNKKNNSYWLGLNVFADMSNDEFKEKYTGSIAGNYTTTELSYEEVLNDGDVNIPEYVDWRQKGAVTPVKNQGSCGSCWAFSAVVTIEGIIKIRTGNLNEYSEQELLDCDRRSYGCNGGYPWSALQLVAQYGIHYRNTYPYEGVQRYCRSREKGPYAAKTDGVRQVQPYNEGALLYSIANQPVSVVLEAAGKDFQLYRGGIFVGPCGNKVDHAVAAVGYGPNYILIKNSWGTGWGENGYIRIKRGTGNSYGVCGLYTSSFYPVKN
In short: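 Papain with L-BAPA (405 nm) in 50 mM phosphate pH 6.5, 5 mM EDTA, 5 mM cysteine, or with Z-Phe-Arg-AMC in phosphate pH 6.5 with DTT, EDTA, Brij 35; 25 °C. kobs at 3–7 inhibitor concentrations, continuous or dilution assay; k2nd = ki/Ki, or from linear kobs vs [I] when unsaturated; substrate-corrected (Km 2.5 mM L-BAPA, 0.09 mM Z-Phe-Arg-AMC).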

Cathepsin B (Bos taurus) = Cathepsin B (Bos taurus) (UniProt P07688); assay: Evaluated for second-order rate constants for the inactivation of mammalian lysosomal cathepsin B.
Papain (Carica papaya) [3] = target: T1, Papain (Carica papaya); assay: Second-order rate constants for the inactivation of papain (vascular plant enzyme); no inhibition
[4] = target: T2, Calpain-2 catalytic subunit (Sus scrofa, UniProt P43367); assay: Inhibition constant for the non time dependent inhibition of Calpain 2
T2 sequence (P43367 whole entry): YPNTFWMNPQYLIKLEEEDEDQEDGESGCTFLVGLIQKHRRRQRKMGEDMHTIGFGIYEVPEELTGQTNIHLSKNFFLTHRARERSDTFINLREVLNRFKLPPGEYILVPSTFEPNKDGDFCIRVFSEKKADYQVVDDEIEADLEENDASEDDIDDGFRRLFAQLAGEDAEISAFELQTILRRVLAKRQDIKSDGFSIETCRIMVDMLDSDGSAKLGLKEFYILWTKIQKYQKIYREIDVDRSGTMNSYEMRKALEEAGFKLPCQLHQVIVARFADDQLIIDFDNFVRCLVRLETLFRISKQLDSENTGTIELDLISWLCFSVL
In short: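 Calpain I or II with Suc-Leu-Tyr-AMC in 50 mM Tris pH 7.5, 5 mM CaCl2, 2.5 mM EDTA, 2.5 mM DTT. Enzyme preincubated in buffer 30 min, assayed at 25 °C, fluorescence 460 nm (excitation 380 nm). Ki from Dixon plots, corrected to zero substrate with Km 0.4 mM (calpain I) or 0.22 mM (calpain II).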

Pro-cathepsin H = target: T3, Pro-cathepsin H (Homo sapiens, UniProt P09668); assay: Inhibition constant for the non time dependent inhibition of cathepsin H
T3 sequence (P09668 whole entry): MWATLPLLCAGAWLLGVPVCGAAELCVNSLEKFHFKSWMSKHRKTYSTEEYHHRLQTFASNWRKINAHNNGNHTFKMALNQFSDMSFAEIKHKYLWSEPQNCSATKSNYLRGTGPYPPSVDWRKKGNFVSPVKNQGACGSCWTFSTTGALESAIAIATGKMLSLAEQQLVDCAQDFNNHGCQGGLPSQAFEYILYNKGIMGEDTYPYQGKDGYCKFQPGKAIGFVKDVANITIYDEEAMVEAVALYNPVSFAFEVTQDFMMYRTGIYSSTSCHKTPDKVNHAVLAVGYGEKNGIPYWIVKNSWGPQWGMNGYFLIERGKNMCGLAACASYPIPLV

Papain (Carica papaya) [5] = target: T1, Papain (Carica papaya); assay: Second-order rate constants for the inactivation of papain at pH 4 (vascular plant enzyme)
In short: (§1)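 Papain (0.5 mg mL-1) with 1.4–1.5 mM L-BAPA, read at 405 nm, 25 °C. Buffers: 50 mM citrate for pH 4–6, phosphate for pH 6–8, borate for pH 8–9. kobs came from continuous or dilution assays at 3–7 inhibitor concentrations. k_i/K_i came from a hyperbolic or linear fit, corrected to zero substrate (Km 2.5 mM).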

Papain (Carica papaya) [6] = target: T1, Papain (Carica papaya); assay: Second-order rate constants for the inactivation of papain at pH 6.5(vascular plant enzyme); in short: as §1
Papain (Carica papaya) [7] = target: T1, Papain (Carica papaya); assay: Second-order rate constants for the inactivation of papain at pH 8(vascular plant enzyme); in short: as §1

Procathepsin L (Homo sapiens), sequence (P07711 114-333 limits assumed): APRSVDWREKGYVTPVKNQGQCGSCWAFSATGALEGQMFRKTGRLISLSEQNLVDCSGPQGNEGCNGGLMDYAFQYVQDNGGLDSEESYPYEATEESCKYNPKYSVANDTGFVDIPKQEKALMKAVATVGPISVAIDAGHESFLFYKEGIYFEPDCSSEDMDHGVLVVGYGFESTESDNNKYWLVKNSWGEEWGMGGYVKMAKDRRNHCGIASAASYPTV

ki/Ki [1]	ki/Ki (Papain (Carica papaya) [2])	ki/Ki (Cathepsin B (Bos taurus))	Compound	also measured
1.65 M⁻¹ s⁻¹	1.08 M⁻¹ s⁻¹		CCOC(=O)C1C(C(=O)OCC)N1C(=O)[C@H](CC(C)C)NC(=O)OCC1c2ccccc2-c2ccccc21 (some centres undefined)	
5.28 M⁻¹ s⁻¹	4.95 M⁻¹ s⁻¹	6.48 M⁻¹ s⁻¹	CCOC(=O)[C@@H]1[C@@H](C(=O)OCC)N1C(=O)CNC(=O)CNC(=O)OCc1ccccc1	
7.82 M⁻¹ s⁻¹	22.8 M⁻¹ s⁻¹	7.58 M⁻¹ s⁻¹	CCOC(=O)[C@@H]1[C@@H](C(=O)OCC)N1C(=O)[C@H](C)NC(=O)[C@@H](Cc1ccccc1)NC(=O)OC(C)(C)C	
98.3 M⁻¹ s⁻¹	12.8 M⁻¹ s⁻¹	32.3 M⁻¹ s⁻¹	CCOC(=O)[C@H]1[C@H](C(=O)N[C@@H](CC(C)C)C(=O)N2CCCC2C(=O)OCc2ccccc2)N1C(=O)[C@H](Cc1ccccc1)NC(=O)OC(C)(C)C (some centres undefined)	
0.267 M⁻¹ s⁻¹	0.7 M⁻¹ s⁻¹	0.3 M⁻¹ s⁻¹	CCOC(=O)[C@H]1[C@H](C(=O)OCC)N1C(=O)C(Cc1ccccc1)NC(=O)OC(C)(C)C (single isomer, unassigned)	
5.25 M⁻¹ s⁻¹	8.72 M⁻¹ s⁻¹	7.02 M⁻¹ s⁻¹	CCOC(=O)[C@@H]1[C@@H](C(=O)OCC)N1C(=O)[C@H](C)NC(=O)[C@H](Cc1ccccc1)NC(=O)CNC(=O)OCc1ccccc1	
0.483 M⁻¹ s⁻¹	2.95 M⁻¹ s⁻¹	2.08 M⁻¹ s⁻¹	CCOC(=O)[C@@H]1[C@@H](C(=O)OCC)N1C(=O)[C@H](Cc1ccccc1)NC(=O)[C@H](C)NC(=O)OCc1ccccc1	
5.23 M⁻¹ s⁻¹	3.75 M⁻¹ s⁻¹	4.28 M⁻¹ s⁻¹	CCOC(=O)[C@H]1[C@H](C(=O)N[C@@H](CC(C)C)C(=O)OCc2ccccc2)N1C(=O)[C@H](Cc1ccccc1)NC(=O)OC(C)(C)C	Ki [4]: 42 µM; Ki (Pro-cathepsin H): 137 µM
3.13 M⁻¹ s⁻¹	8.42 M⁻¹ s⁻¹	20.5 M⁻¹ s⁻¹	CCOC(=O)C1C(C(=O)O)N1C(=O)[C@H](Cc1ccccc1)NC(=O)OC(C)(C)C (some centres undefined)	
4.68 M⁻¹ s⁻¹	20.5 M⁻¹ s⁻¹	7.38 M⁻¹ s⁻¹	CCOC(=O)C1C(C(=O)OCc2ccccc2)N1C(=O)[C@H](C)NC(=O)[C@H](Cc1ccccc1)NC(=O)OC(C)(C)C (some centres undefined)	
3.65 M⁻¹ s⁻¹	2.85 M⁻¹ s⁻¹	2.03 M⁻¹ s⁻¹	CCOC(=O)[C@@H]1[C@@H](C(=O)N[C@@H](CC(C)C)C(=O)OCc2ccccc2)N1C(=O)[C@H](Cc1ccccc1)NC(=O)OC(C)(C)C	Ki (Pro-cathepsin H): 93 µM
0.55 M⁻¹ s⁻¹	0.35 M⁻¹ s⁻¹	0.367 M⁻¹ s⁻¹	CCOC(=O)[C@H]1[C@H](C(=O)OCC)N1C(=O)[C@H](Cc1ccccc1)NC(=O)C(C)NC(=O)OCc1ccccc1 (single isomer, unassigned)	
	5.35 M⁻¹ s⁻¹	7.5 M⁻¹ s⁻¹	CCOC(=O)[C@@H]1[C@@H](C(=O)N[C@@H](CC(C)C)C(=O)N2CCCC2C(=O)OCc2ccccc2)N1C(=O)[C@H](Cc1ccccc1)NC(=O)OC(C)(C)C (some centres undefined)	
53.9 M⁻¹ s⁻¹	2.48 M⁻¹ s⁻¹	4 M⁻¹ s⁻¹	CCOC(=O)C1C(C(=O)OCc2ccccc2)N1C(=O)CNC(=O)[C@H](CC(C)C)NC(=O)OC(C)(C)C (some centres undefined)	
	1.27 M⁻¹ s⁻¹		CCOC(=O)C1C(C(=O)OCc2ccccc2)N1C(=O)[C@H](Cc1ccccc1)NC(=O)OC(C)(C)C (some centres undefined)	

Continued, molecule first:

Compound	ki/Ki [1]	ki/Ki (Papain (Carica papaya) [2])	ki/Ki (Cathepsin B (Bos taurus))	also measured
CCOC(=O)[C@@H]1N[C@H]1C(=O)N[C@@H](CC(C)C)C(=O)O		1.05 M⁻¹ s⁻¹		
CCOC(=O)C1NC1C(=O)N[C@@H](CC(C)C)C(=O)NCCC(C)C (some centres undefined)		3 M⁻¹ s⁻¹		
CC(C)CCNC(=O)C(CC(C)C)NC(=O)[C@@H]1N[C@H]1C(=O)O (single isomer, unassigned)		0.167 M⁻¹ s⁻¹		
CC(C)CCNC(=O)[C@H](CC(C)C)NC(=O)[C@H]1N[C@@H]1C(=O)O		0.167 M⁻¹ s⁻¹		
CC[C@H](C)C(NC(=O)[C@@H]1N[C@H]1C(=O)NCC(C)C)C(=O)N1CCCC1C(=O)O (single isomer, unassigned)	50 M⁻¹ s⁻¹		13 M⁻¹ s⁻¹	ki/Ki (Papain (Carica papaya) [3]): inactive
CCOC(=O)C1NC1C(=O)OCC (centres undefined)				ki/Ki (Papain (Carica papaya) [5]): 1.02 M⁻¹ s⁻¹
CCOC(=O)[C@@H]1[C@@H](C(=O)OCC)N1C(=O)[C@H](C)NC(=O)OC(C)(C)C		0.717 M⁻¹ s⁻¹		
CCOC(=O)C1NC1C(=O)N[C@H](CC(C)C)C(=O)NCCC(C)C (some centres undefined)		55 M⁻¹ s⁻¹		
CCOC(=O)[C@H]1N[C@@H]1C(=O)N[C@@H](CC(C)C)C(=O)N1CCC[C@H]1C(=O)OCc1ccccc1	35.7 M⁻¹ s⁻¹	3.78 M⁻¹ s⁻¹	6.75 M⁻¹ s⁻¹	
CCOC(=O)C1NC1C(=O)N[C@@H](CC(C)C)C(=O)OCc1ccccc1 (some centres undefined)	52.2 M⁻¹ s⁻¹	3.57 M⁻¹ s⁻¹	0.683 M⁻¹ s⁻¹	ki/Ki (Papain (Carica papaya) [5]): 13.1 M⁻¹ s⁻¹; ki/Ki (Papain (Carica papaya) [6]): 2.8 M⁻¹ s⁻¹; ki/Ki (Papain (Carica papaya) [7]): 0.4 M⁻¹ s⁻¹; Ki (Pro-cathepsin H): 260 µM
